This is a sample that favours compounds with a hit; in the whole collection about 2.3% have one here.
TAAR1 ag – human TAAR1 agonism; 360,000 tested, 0.99% active; activation, % at 3 µM; CHO RD-HGA16 TAAR1, Fluo-8 calcium fluorescence; vehicle wells 0%, saturating PEA agonist 100%; Q96RJ0;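 active = activation above the mean activation of all test compounds in the run plus 3 SD, cut at about 38% in these data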
Target sequence (Q96RJ0 whole entry, looked up): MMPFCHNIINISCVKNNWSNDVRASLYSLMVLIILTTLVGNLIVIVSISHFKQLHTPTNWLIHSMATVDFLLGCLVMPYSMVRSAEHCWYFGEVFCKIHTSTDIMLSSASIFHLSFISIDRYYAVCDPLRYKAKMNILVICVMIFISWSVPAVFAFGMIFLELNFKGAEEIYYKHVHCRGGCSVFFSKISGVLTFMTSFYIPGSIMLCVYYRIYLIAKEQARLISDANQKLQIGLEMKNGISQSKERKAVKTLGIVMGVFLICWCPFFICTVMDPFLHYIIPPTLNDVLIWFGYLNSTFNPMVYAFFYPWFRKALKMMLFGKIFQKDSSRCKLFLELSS
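Assay system – CHO-derived RD-HGA16 cells with stable Gα16 and human TAAR1 · Compound dosing – one-point dosing at 3 µM (nominal) · Incubation – 17-24 h seeding, 75 min 37 °C dye, 30 min RT · Measured by – kinetic Fluo-8 calcium fluorescence · Control set – DMSO vehicle as 0%, PEA at EC100 as 100% · Repeats – single well for each compound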
OXTR potentiate – potentiators of human oxytocin receptor | P30559 | CHO-OTR cells, Fluo-8 calcium fluorescence, potentiator mode; 0% = oxytocin EC15, 100% = EC100 | activation, % at 3 µM | 320,000 tested, 0.061% active | AID 2445;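 active = activation above that plate's cutoff, the mean activation of tested compounds plus 3 SD, cut at about 6.6% in these data, passing the limit was not always enough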
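Assay system: CHO cell line stably expressing human OTR. Reagent: EC15 oxytocin agonist. Dosing: single dose, 3.0 µM nominal final compound concentration. Timing: compound 6 min at room temperature before oxytocin, 100 s read. Signal: kinetic Fluo-8 calcium fluorescence. Controls: oxytocin EC15 low and EC100 high.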
TAAR1 antagonist – human TAAR1 antagonism; inhibition, % at 3 µM; 360,000 tested, 1.5% active; CHO RD-HGA16 TAAR1, Fluo-8 calcium fluorescence, antagonist; AID 624466; Q96RJ0;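 active = inhibition above a per-plate cutoff, the mean inhibition of test compounds on that plate plus 3 SD, cut at about 49% in these data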
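Material: CHO RD-HGA16 cells bearing hTAAR1; compound dosing: one-point dosing, 3 µM nominal final; schedule: dye loading 75 min at 37 °C, then 30 min room temperature; measured by: calcium fluorescence with Fluo-8; control set: vehicle and agonist controls; replication: n of 1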
V1R ag counter – activates human V1a receptor in oxytocin agonist counter-screen | 320,000 tested, 0.25% active | activation, % at 3 µM | CHO-V1R cells, Fluo-8 calcium fluorescence, agonist mode; 0% DMSO, 100% 3 nM vasopressin;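 active = activation above the mean activation of all tested compounds plus 3 SD, per screening run, cut at about 20% in these data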;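 also: signal is peak over basal fluorescence ratio across a 100 second FLIPR read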
Target sequence (P37288 whole entry, looked up): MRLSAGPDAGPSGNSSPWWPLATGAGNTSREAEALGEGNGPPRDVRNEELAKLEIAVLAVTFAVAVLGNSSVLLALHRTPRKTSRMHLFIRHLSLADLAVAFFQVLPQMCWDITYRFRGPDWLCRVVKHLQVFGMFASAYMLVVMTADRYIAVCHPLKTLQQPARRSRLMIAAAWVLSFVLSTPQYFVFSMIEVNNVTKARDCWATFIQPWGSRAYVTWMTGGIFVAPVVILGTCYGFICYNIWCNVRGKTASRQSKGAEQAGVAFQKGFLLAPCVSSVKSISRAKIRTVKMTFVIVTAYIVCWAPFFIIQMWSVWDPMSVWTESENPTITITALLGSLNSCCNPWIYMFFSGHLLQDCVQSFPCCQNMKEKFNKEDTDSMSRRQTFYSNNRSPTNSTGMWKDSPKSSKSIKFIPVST
OXTR ag – agonists of human oxytocin receptor | CHO-OTR cells, Fluo-8 calcium fluorescence; normalized: DMSO 0%, oxytocin 100% | activation, % at 3 µM | 320,000 tested, 0.32% active | AID 2435;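 active = activation above the mean of all tested compounds plus 3 SD, cutoff set per screening run, cut at about 20% in these data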;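 also: peak over basal fluorescence ratio from a 100 s FLIPR kinetic read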
OXTR agonist cf – confirmation of human oxytocin receptor agonists; 390 tested, 20% active; shares compounds with OXTR ag; CHO-OTR cells, Fluo-8 calcium fluorescence, agonist; AID 434963; activation, % at 3 µM;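 active = mean activation above about 20% derived from the earlier single-dose screen, limit read from the data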;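 also: peak over minimum fluorescence ratio per well during a 100 second FLIPR read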
V1aR counter 3x – activates V1a receptor in oxytocin agonist counter-screen; shares compounds with OXTR ag; CHO-V1R cells, Fluo-8 calcium fluorescence; activation, % at 3 µM; 390 tested, 10% active;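 active = mean activation over triplicate exceeds the hit threshold set in the earlier primary screen, cut at about 20% in these data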;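 also: peak over basal fluorescence ratio within a 100 second read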
Of the large screens only hits and unclear results are named; the others gave an inactive call (follow-up assays come after a bar, where shown).

N#CC1=C(N)Oc2n[nH]c(-c3ccccc3)c2C12C(=O)Nc1ccccc12 (stereo not drawn)	OXTR ag 23 | OXTR agonist cf inactive | V1aR counter 3x inactive
O=c1cc(CN2CCN(c3ccc(Cl)c(Cl)c3)CC2)c2c(ccc3ccccc32)o1	none (no result: OXTR potentiate, V1R ag counter, OXTR ag)
COc1ccc(CC2(CO)CCN(CC3=Cc4cc(Cl)ccc4OC3)CC2)cc1	OXTR ag 23 | OXTR agonist cf inactive | V1aR counter 3x inactive
N#Cc1cccc(NC(=O)COC(=O)c2cc(S(=O)(=O)Nc3ccccc3Cl)ccc2O)c1	OXTR ag 20 | OXTR agonist cf inactive | V1aR counter 3x inactive
CN1C2CCC1/C(=C\c1ccc(F)cc1)C(=O)/C2=C/c1ccc(F)cc1	none
COCCNC(=S)N(CCc1c(C)[nH]c2ccccc12)Cc1cccnc1	none
Cc1c(O)c2c3c(cccc3c1O)C(=O)N(c1ccccc1)C2=O	OXTR ag 24 | OXTR agonist cf 29 | V1aR counter 3x 35
CC(=O)Nc1ccc(N/C(N)=N/c2nc(C)cc(C)n2)cc1	none
CC(C)N(CCNCC(O)COc1ccc(C(C)(C)c2ccccc2)cc1)C(C)C (stereo not drawn)	OXTR ag 23 | OXTR agonist cf inactive | V1aR counter 3x inactive
COc1cccc(CNC(=O)CN2C(=O)c3ccccc3S2(=O)=O)c1	none
O=C(O)C1CCN(S(=O)(=O)c2ccc(Cl)s2)CC1	none
CCSc1nsc(NC(=O)Nc2cccc(OC)c2)n1	OXTR ag 22 | OXTR agonist cf inactive | V1aR counter 3x inactive
COC(=O)c1ccc(NC(=O)Nc2ccc([N+](=O)[O-])cc2)cc1	OXTR ag 20 | OXTR agonist cf inactive | V1aR counter 3x inactive
O=C(NC(=S)NNC(=O)[C@H]1C[C@@H]1c1ccccc1)c1ccc(F)cc1	TAAR1 ag 41, TAAR1 antagonist 63, OXTR ag 35 | OXTR agonist cf 22 | V1aR counter 3x 39
CCNC(=O)N(C)[C@H]1C[C@H]2c3[nH]c4ccccc4c3CCN2C[C@H]1[C@H](C)O	none (no result: OXTR potentiate, V1R ag counter, OXTR ag)
Cc1[nH]n(-c2ccccc2)c(=O)c1C(c1cccc([N+](=O)[O-])c1)c1c(C)[nH]n(-c2ccccc2)c1=O	OXTR ag 24 | OXTR agonist cf inactive | V1aR counter 3x inactive
O=C(CC[C@H]1O[C@@H](n2ccc(=O)[nH]c2=O)[C@H](O)[C@@H]1O)NCc1ccccc1	none (no result: OXTR potentiate, V1R ag counter, OXTR ag)
CCOc1ccc(N2C(=O)CC(N(Cc3ccco3)C(C)=O)C2=O)cc1 (stereo not drawn)	none
CN1CCS/C1=C/C=C1\SC(=S)N(CC(=O)O)C1=O	OXTR ag 33 | OXTR agonist cf 31 | V1aR counter 3x 38
O=C(OCC(=O)N1CCN(c2ccc(F)cc2)CC1)c1cnc2ccccc2n1	none
COc1ccc(C(CCNCc2ccc(OC(C)C)cc2)c2ccccc2OC)cc1 (stereo not drawn)	TAAR1 ag 38, OXTR ag 22 | OXTR agonist cf inactive | V1aR counter 3x inactive
NS(=O)(=O)c1ccc(Nc2nc(-c3ccc4ccccc4c3)cs2)cc1	none
O=C(C1CCCCC1)N1CCCc2ccccc21	OXTR ag 30 | OXTR agonist cf inactive | V1aR counter 3x inactive
CCOc1cccc(/C=C2\NC(=S)N(c3ccccc3)C2=O)c1O	OXTR ag 24 | OXTR agonist cf inactive | V1aR counter 3x inactive
CC(C(=O)Nc1ccc2c(c1)OCO2)c1ccc([N+](=O)[O-])cc1 (stereo not drawn)	OXTR ag 20 | OXTR agonist cf 22 | V1aR counter 3x inactive
COc1ccc2nc(NC(=O)c3ccccc3O)sc2c1	OXTR ag 20 | OXTR agonist cf inactive | V1aR counter 3x inactive
Cc1ccc(-c2cc(NC(=O)c3ccccc3)on2)cc1	OXTR ag 20 | OXTR agonist cf inactive | V1aR counter 3x inactive
COc1cc(/C=C2\Oc3cc(O)ccc3C2=O)ccc1O	OXTR ag 22 | OXTR agonist cf inactive | V1aR counter 3x 21
CCOC(=O)N1CCN(C(=S)NC(=O)c2ccc(F)c(F)c2)CC1	none
O=C(Nc1cccc(Br)c1)c1ccc(Cl)c(S(=O)(=O)N2CCOCC2)c1	TAAR1 antagonist 73, OXTR ag 24 | OXTR agonist cf inactive | V1aR counter 3x inactive
CCCNC(=O)c1ccc(CN2CCc3ccccc3C2)cc1	none
CCOC(=O)[C@@H]1CSCCS(=O)(=O)N1Cc1ccc(C(F)(F)F)cc1	none (no result: OXTR potentiate, V1R ag counter, OXTR ag)
Cc1nn(-c2ccccc2)c(N2CCCC2)c1/C=N/NC(=O)c1ccccc1O	none
O=C(NC12CC3CC(CC(C3)C1)C2)c1ccccc1O	OXTR ag 24 | OXTR agonist cf inactive | V1aR counter 3x inactive
O=C(COC(=O)Cc1c[nH]c2ccccc12)Nc1ccccc1	none
COc1ccc(C(=O)/C(C#N)=N/Nc2ccc([N+](=O)[O-])cc2)cc1	OXTR ag 20 | OXTR agonist cf inactive | V1aR counter 3x inactive
CCC(C)N1C(=O)/C(=C/c2c(NCCCOC(C)C)nc3c(C)cccn3c2=O)SC1=S (stereo not drawn)	OXTR ag 21 | OXTR agonist cf 37 | V1aR counter 3x 85
CCOC(=O)c1ccc[n+](CC(=O)Nc2cc(C(F)(F)F)ccc2Cl)c1	none
O=C(C[C@H]1CC[C@@H]2[C@H](COC[C@H](O)CN2Cc2cccc(C(F)(F)F)c2)O1)NCCc1ccccc1	none (no result: OXTR potentiate, V1R ag counter, OXTR ag)
Cc1cc(Cl)ccc1N=c1ssnc1Cl	TAAR1 ag 42, OXTR ag 21 | OXTR agonist cf 21 | V1aR counter 3x inactive
Cc1ccc(C(=O)C(C)OC(=O)CCN2C(=O)C3C4C=CC(C5CC45)C3C2=O)cc1 (stereo not drawn)	none
COc1ccc(N(CC(=O)NCC(C)C)S(=O)(=O)c2ccccc2)cc1	none
Cc1cc(C)nc(/N=C(\N)Nc2ccc(-c3ccccc3)cc2)n1	TAAR1 ag 58, TAAR1 antagonist 64, OXTR ag 23 | OXTR agonist cf inactive | V1aR counter 3x inactive
C[C@@H]1CN([C@H](C)CO)C(=O)c2c(c3ccccc3n2C)-c2ccccc2CO[C@H]1CN(C)Cc1ccc(Oc2ccccc2)cc1	none (no result: OXTR potentiate, V1R ag counter, OXTR ag)
CC(=O)N1CCCc2cc(S(=O)(=O)N3CCCC(C(=O)N4CCN(c5ccccc5)CC4)C3)ccc21 (stereo not drawn)	none
CCOC(=O)C1=C(N)N2C(=O)C(C)SC2=C(C(=O)OC)C1c1ccccc1OC (stereo not drawn)	TAAR1 ag 37, OXTR ag 31 | OXTR agonist cf inactive | V1aR counter 3x inactive
O=C1OC(N2CCN(C(=O)C3CCCO3)CC2)c2ccccc21 (stereo not drawn)	none
CC(C)CNc1cccc2c1S(=O)(=O)N(Cc1ccc(F)cc1)[C@@H](C)[C@H](c1ccccc1)O2	none (no result: OXTR potentiate, V1R ag counter, OXTR ag)

Source: PubChem (The Scripps Research Institute Molecular Screening Center)
